Laboratory results: ChEMBL document CHEMBL4725389, “Novel Blocker of Onco SK3 Channels Derived from Scorpion Toxin Tamapin and Active against Migration of Cancer Cells” (ACS Med Chem Lett, 2020)
The source made the active and inactive calls. No cut-off for these calls is given here. Positions of bridges follow the written chain, without caps; N, C: chain ends. Residues, ends and D or L forms follow the SMILES beside them.

Columns and labels:
[1] = molecular target: Small conductance calcium-activated potassium channel protein 2 (Rattus norvegicus, UniProt P70604); assay: Inhibition of recombinant rat SK2 expressed in HEK293 cells assessed as […] at membrane potential -120 mV for 50 ms followed by 400 ms voltage ramp to 60 mV by whole cell patch clamp method; type: cell-based
Sequence of Small conductance calcium-activated potassium channel protein 2 (P70604 whole entry): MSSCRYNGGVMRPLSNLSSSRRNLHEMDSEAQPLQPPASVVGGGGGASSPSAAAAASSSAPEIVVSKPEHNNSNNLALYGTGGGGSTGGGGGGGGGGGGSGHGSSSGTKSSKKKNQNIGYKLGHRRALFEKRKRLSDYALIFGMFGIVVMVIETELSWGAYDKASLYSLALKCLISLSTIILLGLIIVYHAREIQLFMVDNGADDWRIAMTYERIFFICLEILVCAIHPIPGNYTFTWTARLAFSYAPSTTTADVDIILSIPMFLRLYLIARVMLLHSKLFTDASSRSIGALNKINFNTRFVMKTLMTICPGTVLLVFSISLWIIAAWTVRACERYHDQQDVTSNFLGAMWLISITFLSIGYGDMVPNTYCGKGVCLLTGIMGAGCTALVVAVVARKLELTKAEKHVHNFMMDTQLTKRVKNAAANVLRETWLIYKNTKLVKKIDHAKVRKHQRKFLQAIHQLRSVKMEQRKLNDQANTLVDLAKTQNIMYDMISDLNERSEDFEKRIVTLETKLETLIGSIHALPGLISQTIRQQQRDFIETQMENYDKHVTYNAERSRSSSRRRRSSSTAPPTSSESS

[2] = molecular target: T1, Small conductance calcium-activated potassium channel protein 3 (Homo sapiens, UniProt Q9UGI6); assay: Inhibition of recombinant human SK3 expressed in HEK293T cells assessed as […] at membrane potential -120 mV for 50 ms followed by 400 ms voltage ramp to 60 mV by whole cell patch clamp method; type: cell-based, HEK-293T
T1 sequence (Q9UGI6 whole entry): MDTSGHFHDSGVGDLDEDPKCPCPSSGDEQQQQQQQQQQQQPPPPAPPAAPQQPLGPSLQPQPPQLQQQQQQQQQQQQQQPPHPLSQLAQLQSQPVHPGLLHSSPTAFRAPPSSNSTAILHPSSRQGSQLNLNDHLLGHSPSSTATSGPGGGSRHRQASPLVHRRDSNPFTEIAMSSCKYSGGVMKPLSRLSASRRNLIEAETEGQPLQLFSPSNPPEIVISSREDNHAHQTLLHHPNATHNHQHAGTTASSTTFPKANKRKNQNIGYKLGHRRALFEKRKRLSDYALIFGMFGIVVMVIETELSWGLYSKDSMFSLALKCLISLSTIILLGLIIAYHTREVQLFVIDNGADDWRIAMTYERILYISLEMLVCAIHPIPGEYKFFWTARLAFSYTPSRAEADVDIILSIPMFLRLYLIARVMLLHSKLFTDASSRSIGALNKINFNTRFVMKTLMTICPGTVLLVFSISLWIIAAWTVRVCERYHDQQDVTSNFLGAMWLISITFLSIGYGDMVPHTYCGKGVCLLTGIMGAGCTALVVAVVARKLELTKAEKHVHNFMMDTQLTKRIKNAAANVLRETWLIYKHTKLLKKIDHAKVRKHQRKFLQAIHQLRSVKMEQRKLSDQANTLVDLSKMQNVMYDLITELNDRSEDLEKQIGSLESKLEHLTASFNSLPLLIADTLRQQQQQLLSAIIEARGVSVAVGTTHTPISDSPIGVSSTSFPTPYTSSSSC

[3] = molecular target: T1, Small conductance calcium-activated potassium channel protein 3; assay: Inhibition of recombinant human SK3 expressed in HEK293T cells assessed as reduction in channel current with holding potential 0 mV and ramp voltage from -100 to 100 mV by whole cell patch clamp method; type: cell-based, HEK-293T
Procedure, shortened: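 HEK293T stably expressing recombinant human SK3, whole-cell recording at pCa 6. Ramp −100 to 100 mV, 500 ms, from 0 mV holding; current at 0 mV taken as SKCa-only. Concentration–response curves fitted for EC50 (means ± SEM, n = 3–8).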

[4] = molecular target: T1, Small conductance calcium-activated potassium channel protein 3; assay: Inhibition of recombinant human SK3 expressed in HEK293T cells at 10 nM and holding potential at 0 mV and ramp voltage from -100 to 100 mV by whole cell patch clamp method relative to control; type: cell-based; conditions: HEK-293T
[5] = molecular target: T1, Small conductance calcium-activated potassium channel protein 3; assay: Inhibition of recombinant human SK3 expressed in HEK293T cells assessed as ratio of amplitude of outward current blocked in presence and absence of compound at 1 nM and holding potential at 0 mV and ramp voltage from -100 to 100 mV by whole cell patch clamp method relative to control; type: cell-based
Procedure, shortened: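 Whole-cell patch clamp on HEK293T cells expressing recombinant human SK3, pCa 6. Ramp from −100 to 100 mV over 500 ms, holding at 0 mV; currents analysed at 0 mV. Peptide at 1 nM, then 100 nM apamin to block residual SKCa current. Inhibition = ratio of outward current amplitude blocked at 1 nM to amplitude without compound.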

MDA-MB-435 [6] = assay: Inhibition of cell migration in human MDA-MB-435 cells transfected with lentivrus-encoding shRNA against SK3 by matrigel invasion method relative to control; type: functional
Procedure, shortened: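 MDA-MB-435s cells lacking SK3 expression were exposed to peptides at 100 nM. Migration is given as migrating cells with peptide divided by migrating cells under control conditions (means ± SEM, N = 4, n = 12). Groups were compared by Kruskal–Wallis with post hoc tests.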

[7] = molecular target: Small conductance calcium-activated potassium channel protein 2 (Rattus norvegicus) (UniProt P70604); assay: Inhibition of recombinant rat SK2 expressed in HEK293 cells at 10 nM and holding potential at 0 mV and ramp voltage from -100 to 100 mV by whole cell patch clamp method relative to control; type: cell-based
Sequence of Small conductance calcium-activated potassium channel protein 2 (Rattus norvegicus) (P70604 whole entry): as the sequence (P70604 whole entry) above

[8] = molecular target: T1, Small conductance calcium-activated potassium channel protein 3; assay: Inhibition of SK3-dependent cell migration in human MDA-MB-435 cells assessed as ratio of total cells migrating by matrigel invasion method relative to control; type: cell-based
MDA-MB-435 [9] = assay: Inhibition of cell migration in human MDA-MB-435 cells expressing SK3 by matrigel invasion method relative to control

CC[C@H](C)[C@@H]1NC(=O)[C@@H]2CSSC[C@H](NC(=O)[C@H](Cc3ccccc3)NC(=O)[C@H](C)N)C(=O)N[C@@H](CC(N)=O)C(=O)N[C@@H](CC(C)C)C(=O)N[C@@H](CCCNC(=N)N)C(=O)N[C@@H](CCSC)C(=O)N[C@H]3CSSC[C@H](NC(=O)[C@H](CCCCN)NC(=O)[C@H](CC(=O)O)NC(=O)CNC1=O)C(=O)N[C@@H](CCC(=O)O)C(=O)N[C@H](C(=O)N[C@H](C(=O)N[C@@H](CCCCN)C(=O)N[C@@H](Cc1c[nH]cn1)C(=O)O)C(C)C)CSSC[C@H](NC(=O)[C@H](CO)NC(=O)[C@H](CC(C)C)NC(=O)[C@H](CCC(N)=O)NC3=O)C(=O)N[C@@H](CCCNC(=N)N)C(=O)N[C@@H](CO)C(=O)N[C@@H](CC(C)C)C(=O)NCC(=O)N[C@@H](CC(C)C)C(=O)N[C@@H](CC(C)C)C(=O)NCC(=O)N[C@@H](CCCCN)C(=O)N2 (H-AFCNLRMCQLSCRSLGLLGKCIGDKCECVKH-OH; disulfide 3-21, 8-26, 12-28)
EC50 [1]: 0.29 nM | EC50 [2]: 1.1 nM

CC[C@H](C)[C@@H]1NC(=O)[C@@H]2CSSC[C@H](NC(=O)[C@H](Cc3ccccc3)NC(=O)[C@H](C)N)C(=O)N[C@@H](CC(N)=O)C(=O)N[C@@H](CC(C)C)C(=O)N[C@@H](CCCNC(=N)N)C(=O)N[C@@H](CCCNC(=N)N)C(=O)N[C@H]3CSSC[C@H](NC(=O)[C@H](CCC(=O)O)NC(=O)[C@H](CCC(=O)O)NC(=O)CNC1=O)C(=O)N[C@@H](CCCCN)C(=O)N[C@H](C(=O)N[C@H](C(=O)N1CCC[C@H]1C(=O)N[C@@H](Cc1ccc(O)cc1)C(N)=O)C(C)C)CSSC[C@H](NC(=O)[C@H](CO)NC(=O)[C@H](CC(C)C)NC(=O)[C@H](CCC(=O)O)NC3=O)C(=O)N[C@@H](CCCNC(=N)N)C(=O)N[C@@H](CO)C(=O)N[C@@H](CC(C)C)C(=O)NCC(=O)N[C@@H](CC(C)C)C(=O)N[C@@H](CC(C)C)C(=O)NCC(=O)N[C@@H](CCCCN)C(=O)N2 (H-AFCNLRRCELSCRSLGLLGKCIGEECKCVPY-NH2; disulfide 3-21, 8-26, 12-28)
EC50 [1]: 0.024 nM | EC50 [2]: 1.7 nM

CC[C@H](C)[C@@H]1NC(=O)[C@@H]2CSSC[C@H](NC(=O)[C@H](Cc3ccccc3)NC(=O)[C@H](C)N)C(=O)N[C@@H](CC(N)=O)C(=O)N[C@@H](CC(C)C)C(=O)N[C@@H](CCCNC(=N)N)C(=O)N[C@@H](CCCNC(=N)N)C(=O)N[C@H]3CSSC[C@H](NC(=O)[C@H](CCC(=O)O)NC(=O)[C@H](CCC(=O)O)NC(=O)CNC1=O)C(=O)N[C@@H](CCCCN)C(=O)N[C@H](C(=O)N[C@H](C(=O)N1CCC[C@H]1C(=O)N[C@@H](Cc1ccc(O)cc1)C(=O)O)C(C)C)CSSC[C@H](NC(=O)[C@H](CO)NC(=O)[C@H](CC(C)C)NC(=O)[C@H](CCC(=O)O)NC3=O)C(=O)N[C@@H](CCCNC(=N)N)C(=O)N[C@@H](CO)C(=O)N[C@@H](CC(C)C)C(=O)NCC(=O)N[C@@H](CC(C)C)C(=O)N[C@@H](CC(C)C)C(=O)NCC(=O)N[C@@H](CCCCN)C(=O)N2 (H-AFCNLRRCELSCRSLGLLGKCIGEECKCVPY-OH; disulfide 3-21, 8-26, 12-28)
EC50 [3]: 2.6 nM | inhibition [4]: 40% | inhibition [5]: 25% | inhibition (MDA-MB-435 [6]): inactive | inhibition [7]: > 85% | inhibition [8]: inactive

CC[C@H](C)[C@@H]1NC(=O)[C@@H]2CSSC[C@H](NC(=O)[C@H](Cc3ccccc3)NC(=O)[C@H](C)N)C(=O)N[C@@H](CC(N)=O)C(=O)N[C@@H](CC(C)C)C(=O)N[C@@H](CCCNC(=N)N)C(=O)N[C@@H](CCCNC(=N)N)C(=O)N[C@H]3CSSC[C@H](NC(=O)[C@H](CCCCN)NC(=O)[C@H](CCC(=O)O)NC(=O)CNC1=O)C(=O)N[C@@H](CCC(=O)O)C(=O)N[C@H](C(=O)N[C@H](C(=O)N1CCC[C@H]1C(=O)N[C@@H](Cc1ccc(O)cc1)C(=O)O)C(C)C)CSSC[C@H](NC(=O)[C@H](CO)NC(=O)[C@H](CC(C)C)NC(=O)[C@H](CCC(=O)O)NC3=O)C(=O)N[C@@H](CCCNC(=N)N)C(=O)N[C@@H](CO)C(=O)N[C@@H](CC(C)C)C(=O)NCC(=O)N[C@@H](CC(C)C)C(=O)N[C@@H](CC(C)C)C(=O)NCC(=O)N[C@@H](CCCCN)C(=O)N2 (H-AFCNLRRCELSCRSLGLLGKCIGEKCECVPY-OH; disulfide 3-21, 8-26, 12-28)
EC50 [3]: 0.38 nM | inhibition [4]: > 85% | inhibition [5]: 73% | inhibition [7]: 40% | inhibition ([8]; concentration not given here): 76.5% | inhibition (INH) (MDA-MB-435 [9]): 45.9%

CC[C@H](C)[C@@H]1NC(=O)[C@@H]2CSSC[C@H](NC(=O)[C@H](Cc3ccccc3)NC(=O)[C@H](C)N)C(=O)N[C@@H](CC(N)=O)C(=O)N[C@@H](CC(C)C)C(=O)N[C@@H](CCCNC(=N)N)C(=O)N[C@@H](CCCNC(=N)N)C(=O)N[C@H]3CSSC[C@H](NC(=O)[C@H](CCCCN)NC(=O)[C@H](CCC(=O)O)NC(=O)CNC1=O)C(=O)N[C@@H](CCCCN)C(=O)N[C@H](C(=O)N[C@H](C(=O)N1CCC[C@H]1C(=O)N[C@@H](Cc1ccc(O)cc1)C(=O)O)C(C)C)CSSC[C@H](NC(=O)[C@H](CO)NC(=O)[C@H](CC(C)C)NC(=O)[C@H](CCC(=O)O)NC3=O)C(=O)N[C@@H](CCCNC(=N)N)C(=O)N[C@@H](CO)C(=O)N[C@@H](CC(C)C)C(=O)NCC(=O)N[C@@H](CC(C)C)C(=O)N[C@@H](CC(C)C)C(=O)NCC(=O)N[C@@H](CCCCN)C(=O)N2 (H-AFCNLRRCELSCRSLGLLGKCIGEKCKCVPY-OH; disulfide 3-21, 8-26, 12-28)
inhibition [4]: 40% | inhibition [7]: < 39%

CC[C@H](C)[C@@H]1NC(=O)[C@@H]2CSSC[C@H](NC(=O)[C@@H](NC(=O)[C@H](C)N)C(C)C)C(=O)N[C@@H](CC(N)=O)C(=O)N[C@@H](CC(C)C)C(=O)N[C@@H](CCCCN)C(=O)N[C@@H](CCCNC(=N)N)C(=O)N[C@H]3CSSC[C@H](NC(=O)[C@H](CCCCN)NC(=O)[C@H](CC(=O)O)NC(=O)CNC1=O)C(=O)N[C@@H](CCC(=O)O)C(=O)N[C@H](C(=O)N[C@H](C(=O)N[C@@H](CCCCN)C(=O)N[C@@H](Cc1c[nH]cn1)C(N)=O)C(C)C)CSSC[C@H](NC(=O)[C@H](CO)NC(=O)[C@H](CC(C)C)NC(=O)[C@H](CCC(N)=O)NC3=O)C(=O)N[C@@H](CCCNC(=N)N)C(=O)N[C@@H](CO)C(=O)N[C@@H](CC(C)C)C(=O)NCC(=O)N[C@@H](CC(C)C)C(=O)N[C@@H](CC(C)C)C(=O)NCC(=O)N[C@@H](CCCCN)C(=O)N2 (H-AVCNLKRCQLSCRSLGLLGKCIGDKCECVKH-NH2; disulfide 3-21, 8-26, 12-28)
EC50 [2]: 3.8 nM
